According to ChEMBL document CHEMBL1123977, “Synthesis, receptor binding, and tissue distribution of (17 alpha,20E)- and (17 alpha,20Z)-21-[125I]iodo-19-norpregna-1,3,5(10), 20-tetraene-3,17-diol ” (1988):
“And” between values parts separate entries of the source, which are not always exact repeats. Equal entries are not always repeated.

Assays:
Rattus norvegicus [1] = test: Mean uptake in ovaries 2 hr after intravenous injection of 3 microCi (111 kBq); assay type: functional, Female gonad
In short: (§1)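 Immature female Fischer rats (24 days old, 55-60 g) had free access to food and water. They were warmed under an infrared lamp, then given 200 μL HPLC-purified 125I-labeled steroid (3 μCi, 111 kBq) in saline with 9% ethanol and 1% Tween 80 via the lateral tail vein. Where stated, 60 μg unlabeled estradiol was co-injected. Rats were killed at 1, 2 or 5 h. Tissues were KCl-washed, blotted, weighed and gamma-counted against a reference of the injectate. Results are PDK (% dose × kg/g), mean and SD of three rats.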

Rattus norvegicus [2] = test: Mean uptake in thyroid 2 hr after intravenous injection of 3 microCi (111 kBq); assay type: functional, Thyroid gland; in short: as §1
Rattus norvegicus [3] = test: Mean uptake in liver 5 hr after intravenous injection of 3 microCi (111 kBq); assay type: functional; in short: as §1
Rattus norvegicus [4] = test: Mean uptake in kidneys 2 hr after intravenous injection of 3 microCi (111 kBq) in presence of 60 ug coinjected estradiol; assay type: functional, Kidney; in short: as §1
Rattus norvegicus [5] = test: Mean uptake in adrenals 2 hr after intravenous injection of 3 uM Ci (111 kBq) in presence of 60 ug coinjected estradiol; assay type: functional, Adrenal gland; in short: as §1
Rattus norvegicus [6] = test: Mean uptake in kidneys 1 hr after intravenous injection of 3 microCi (111 kBq) of the compound; assay type: functional; in short: as §1
Rattus norvegicus [7] = test: Mean uptake in uterus 1 hr after intravenous injection of 3 microCi (111 kBq) of the compound; assay type: functional; in short: as §1
Rattus norvegicus [8] = test: Mean uptake in kidneys 5 hr after intravenous injection of 3 microCi (111 kBq); assay type: functional; in short: as §1
Rattus norvegicus [9] = test: Mean uptake in liver 2 hr after intravenous injection of 3 microCi (111 kBq) in presence of 60 ug coinjected estradiol; assay type: functional; in short: as §1
Rattus norvegicus [10] = test: Mean uptake in ovaries 2 hr after intravenous injection of 3 microCi (111 kBq) in presence of 60 ug coinjected estradiol; assay type: functional, Female gonad; in short: as §1
Rattus norvegicus [11] = species on record: Rattus norvegicus; test: Effect of Co-injection with estradiol on the uterus to blood ratio (Co-injected with 60 microg of estradiol (E2)); assay type: functional
In short: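 Immature female Fischer rats (24 days, 55-60 g) received 3 μCi (111 kBq) 125I-labelled steroid iv via the lateral tail vein, in 200 μL 9% ethanol-saline with 1% Tween 80, co-injected with 60 μg unlabelled estradiol. Killed at 2 h. Uterus and blood were KCl-washed and gamma-counted as PDK. Ratio is the mean of three rats; % change is versus tracer-only animals.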

Rattus norvegicus [12] = test: In vivo deiodination in 2 hour after administration of compound in presence of 60 microg of estradiol; assay type: functional
In short: (§2)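 In immature female Fischer rats given 3 μCi (111 kBq) of 125I-steroid iv, deiodination was estimated from thyroid PDK at 1, 2 or 5 h, or at 2 h with 60 μg co-injected estradiol. Thyroid uptake after [125I]NaI injection at the same time interval was taken as 100%.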

Rattus norvegicus [13] = test: Mean uptake in blood 5 hr after intravenous injection of 3 microCi (111 kBq); assay type: functional; in short: as §1
Rattus norvegicus [14] = test: Mean uptake in liver 2 hr after intravenous injection of 3 microCi (111 kBq); assay type: functional; in short: as §1
Rattus norvegicus [15] = test: Mean uptake in uterus 2 hr after intravenous injection of 3 microCi (111 kBq); assay type: functional
In short: (§3)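 Immature female Fischer rats (24 days old, 55-60 g), food and water free. 3 μCi (111 kBq) HPLC-purified 125I-labeled steroid given iv via lateral tail vein in 200 μL saline containing 9% ethanol and 1% Tween 80; receptor-saturation group co-injected with 60 μg unlabeled estradiol. Sacrificed at set times; uterus washed with 0.154 M KCl, blotted, weighed, gamma counted against injected reference; expressed as PDK (% dose × kg/g), mean of three rats.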

Rattus norvegicus [16] = test: Mean uptake in uterus 5 hr after intravenous injection of 3 microCi (111 kBq); assay type: functional; in short: as §3
Rattus norvegicus [17] = test: Mean uptake in thyroid 1 hr after intravenous injection of 3 microCi (111 kBq) of the compound; assay type: functional, Thyroid gland; in short: as §1
Rattus norvegicus [18] = test: Mean uptake in ovaries 1 hr after intravenous injection of 3 microCi (111 kBq) of the compound; assay type: functional, Female gonad; in short: as §1
Rattus norvegicus [19] = test: Mean uptake in lungs 2 hr after intravenous injection of 3 microCi (111 kBq); assay type: functional; in short: as §1
Rattus norvegicus [20] = test: Mean uptake in brain 1 hr after intravenous injection of 3 microCi (111 kBq) of the compound; assay type: functional; in short: as §1
Rattus norvegicus [21] = test: In vivo deiodination in 2 hour after administration of compound; assay type: functional; in short: as §2
Rattus norvegicus [22] = test: Mean uptake in lungs 2 hr after intravenous injection of 3 uM Ci (111 kBq) in presence of 60 ug coinjected estradiol; assay type: functional; in short: as §1
Rattus norvegicus [23] = test: Mean uptake in adrenals 5 hr after intravenous injection of 3 microCi (111 kBq); assay type: functional, Adrenal gland; in short: as §1
Rattus norvegicus [24] = test: In vivo deiodination in 1 hour after administration of compound; assay type: functional; in short: as §2
Rattus norvegicus [25] = test: Mean uptake in muscles 5 hr after intravenous injection of 3 microCi (111 kBq); assay type: functional, Muscle tissue; in short: as §1
Rattus norvegicus [26] = test: Mean uptake in brain 2 hr after intravenous injection of 3 microCi (111 kBq); assay type: functional; in short: as §1
Rattus norvegicus [27] = test: Mean uptake in liver 1 hr after intravenous injection of 3 microCi (111 kBq) of the compound; assay type: functional; in short: as §1
Rattus norvegicus [28] = test: Mean uptake in spleen 1 hr after intravenous injection of 3 microCi (111 kBq) of the compound; assay type: functional; in short: as §1
Rattus norvegicus [29] = test: Mean uptake in blood 2 hr after intravenous injection of 3 microCi (111 kBq); assay type: functional; in short: as §1
Rattus norvegicus [30] = test: Mean uptake in muscle 2 hr after intravenous injection of 3 microCi (111 kBq); assay type: functional, Muscle tissue; in short: as §1
Rattus norvegicus [31] = test: Mean uptake in brain 2 hr after intravenous injection of 3 uM Ci (111 kBq) in presence of 60 ug coinjected estradiol; assay type: functional; in short: as §1
Rattus norvegicus [32] = test: Mean uptake in spleen 2 hr after intravenous injection of 3 microCi (111 kBq); assay type: functional; in short: as §1
Rattus norvegicus [33] = test: Mean uptake in ovaries 5 hr after intravenous injection of 3 microCi (111 kBq); assay type: functional, Female gonad; in short: as §1
Rattus norvegicus [34] = test: Mean uptake in blood 2 hr after intravenous injection of 3 microCi (111 kBq) in presence of 60 ug coinjected estradiol; assay type: functional; in short: as §1
Rattus norvegicus [35] = test: Mean uptake in spleen 5 hr after intravenous injection of 3 microCi (111 kBq); assay type: functional; in short: as §1
Rattus norvegicus [36] = test: Mean uptake in adrenals 2 hr after intravenous injection of 3 microCi (111 kBq); assay type: functional, Adrenal gland; in short: as §1
Rattus norvegicus [37] = test: In vivo deiodination in 5 hr after administration of compound; assay type: functional; in short: as §2
Rattus norvegicus [38] = test: Mean uptake in kidneys 2 hr after intravenous injection of 3 microCi (111 kBq); assay type: functional; in short: as §1
Rattus norvegicus [39] = test: Mean uptake in blood after intravenous injection of 3 microCi (111 kBq) of the compound; assay type: functional; in short: as §1
Rattus norvegicus [40] = test: Mean uptake in lungs 1 hr after intravenous injection of 3 microCi (111 kBq) of the compound; assay type: functional; in short: as §1
Rattus norvegicus [41] = test: Mean uptake in uterus 2 hr after intravenous injection of 3 uM Ci (111 kBq) in presence of 60 ug coinjected estradiol; assay type: functional; in short: as §3
Rattus norvegicus [42] = test: Mean uptake in lungs 5 hr after intravenous injection of 3 microCi (111 kBq); assay type: functional; in short: as §1
Rattus norvegicus [43] = test: Mean uptake in thyroid 2 hr after intravenous injection of 3 microCi (111 kBq) in presence of 60 ug coinjected estradiol; assay type: functional, Thyroid gland; in short: as §1
Rattus norvegicus [44] = test: Mean uptake in adrenals 1 hr after intravenous injection of 3 microCi (111 kBq) of the compound; assay type: functional, Adrenal gland; in short: as §1
Rattus norvegicus [45] = test: Mean uptake in muscle 1 hr after intravenous injection of 3 microCi (111 kBq) of the compound; assay type: functional, Muscle tissue; in short: as §1
Rattus norvegicus [46] = test: Mean uptake in spleen 2 hr after intravenous injection of 3 microCi (111 kBq) in presence of 60 ug coinjected estradiol; assay type: functional; in short: as §1

C[C@]12CC[C@@H]3c4ccc(O)cc4CC[C@H]3[C@@H]1CC[C@@]2(O)/C=C/[125I]
PDK (Rattus norvegicus [1]): 43
PDK (Rattus norvegicus [2]): 2870
PDK (Rattus norvegicus [3]): 55
PDK (Rattus norvegicus [4]): 29
PDK (Rattus norvegicus [5]): 73
PDK (Rattus norvegicus [6]): 71
PDK (Rattus norvegicus [7]): 92
PDK (Rattus norvegicus [8]): 10
PDK (Rattus norvegicus [9]): 106
PDK (Rattus norvegicus [10]): 39
Change (Rattus norvegicus [11]): -41%
Uterus to blood ratio (Rattus norvegicus [11]): 2.32
Deiodination (Rattus norvegicus [12]): 1.7%
PDK (Rattus norvegicus [13]): 9
PDK (Rattus norvegicus [14]): 92
PDK (Rattus norvegicus [15]): 35
PDK (Rattus norvegicus [16]): 11
PDK (Rattus norvegicus [17]): 1331
PDK (Rattus norvegicus [18]): 108
PDK (Rattus norvegicus [19]): 25
PDK (Rattus norvegicus [20]): 38
Deiodination (Rattus norvegicus [21]): 2.1%
PDK (Rattus norvegicus [22]): 28
PDK (Rattus norvegicus [23]): 21
Deiodination (Rattus norvegicus [24]): 2%
PDK (Rattus norvegicus [25]): 4
PDK (Rattus norvegicus [26]): 12
PDK (Rattus norvegicus [27]): 245
PDK (Rattus norvegicus [28]): 27
PDK (Rattus norvegicus [29]): 10
PDK (Rattus norvegicus [30]): 11 and 13
PDK (Rattus norvegicus [31]): 14
PDK (Rattus norvegicus [32]): 10
PDK (Rattus norvegicus [33]): 16
PDK (Rattus norvegicus [34]): 10
PDK (Rattus norvegicus [35]): 4
PDK (Rattus norvegicus [36]): 72
Deiodination (Rattus norvegicus [37]): 4.4%
PDK (Rattus norvegicus [38]): 27
PDK (Rattus norvegicus [39]): 17
PDK (Rattus norvegicus [40]): 49
PDK (Rattus norvegicus [41]): 22
PDK (Rattus norvegicus [42]): 8
PDK (Rattus norvegicus [43]): 2300
PDK (Rattus norvegicus [44]): 175
PDK (Rattus norvegicus [45]): 30
PDK (Rattus norvegicus [46]): 11
